Each structure is given as a SMILES string.

The Ki is the dissociation constant of the complex between target and ligand, obtained from inhibition or displacement. Broadly, the pKB is the KB on a negative log10 scale, so that one unit is a factor of ten. A high value points to a small KB.

Assay [1] addresses T1, Alpha-1D adrenergic receptor (Homo sapiens, UniProt P25100).
T1 sequence (P25100 whole entry): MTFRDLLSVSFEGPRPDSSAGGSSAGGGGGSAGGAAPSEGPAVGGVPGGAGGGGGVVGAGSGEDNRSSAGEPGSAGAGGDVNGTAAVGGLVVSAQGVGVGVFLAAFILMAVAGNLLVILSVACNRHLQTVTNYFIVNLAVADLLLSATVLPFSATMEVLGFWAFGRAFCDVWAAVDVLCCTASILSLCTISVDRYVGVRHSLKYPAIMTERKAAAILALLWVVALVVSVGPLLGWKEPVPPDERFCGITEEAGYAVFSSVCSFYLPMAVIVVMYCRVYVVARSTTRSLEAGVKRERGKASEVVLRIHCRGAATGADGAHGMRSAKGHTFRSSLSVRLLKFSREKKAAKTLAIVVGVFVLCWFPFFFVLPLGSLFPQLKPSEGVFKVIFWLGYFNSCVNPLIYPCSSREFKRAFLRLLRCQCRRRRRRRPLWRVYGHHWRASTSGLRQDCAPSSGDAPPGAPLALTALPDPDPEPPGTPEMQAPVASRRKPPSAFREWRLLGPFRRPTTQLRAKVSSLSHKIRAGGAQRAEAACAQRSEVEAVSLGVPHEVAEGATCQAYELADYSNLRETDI
Put plainly: Binding affinity measured in CHO cells expressing human cloned Alpha-1D adrenergic receptor expressed as pKi. It is filed as cell-based.

Assay [2] concerns the target T2, Alpha-1A adrenergic receptor (Homo sapiens, UniProt P35348).
T2 sequence (P35348 whole entry): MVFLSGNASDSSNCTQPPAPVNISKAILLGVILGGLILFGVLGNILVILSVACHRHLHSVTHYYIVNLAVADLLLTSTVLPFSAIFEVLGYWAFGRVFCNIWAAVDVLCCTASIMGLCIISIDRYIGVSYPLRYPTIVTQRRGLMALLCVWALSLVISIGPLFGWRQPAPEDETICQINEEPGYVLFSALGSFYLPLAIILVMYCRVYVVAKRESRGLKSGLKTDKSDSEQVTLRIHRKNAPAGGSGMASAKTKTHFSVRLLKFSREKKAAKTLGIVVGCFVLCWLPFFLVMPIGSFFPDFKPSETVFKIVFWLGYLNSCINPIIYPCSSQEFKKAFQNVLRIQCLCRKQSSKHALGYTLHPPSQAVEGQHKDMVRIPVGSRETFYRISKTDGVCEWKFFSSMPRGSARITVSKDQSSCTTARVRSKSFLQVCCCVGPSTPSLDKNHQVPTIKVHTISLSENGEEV
Put plainly: Binding affinity measured in CHO cells expressing human cloned Alpha-1A adrenergic receptor expressed as pKi. The assay is classed as cell-based.

The target in assay [3] is T3, Alpha-1B adrenergic receptor (Homo sapiens, UniProt P35368).
T3 sequence (P35368 whole entry): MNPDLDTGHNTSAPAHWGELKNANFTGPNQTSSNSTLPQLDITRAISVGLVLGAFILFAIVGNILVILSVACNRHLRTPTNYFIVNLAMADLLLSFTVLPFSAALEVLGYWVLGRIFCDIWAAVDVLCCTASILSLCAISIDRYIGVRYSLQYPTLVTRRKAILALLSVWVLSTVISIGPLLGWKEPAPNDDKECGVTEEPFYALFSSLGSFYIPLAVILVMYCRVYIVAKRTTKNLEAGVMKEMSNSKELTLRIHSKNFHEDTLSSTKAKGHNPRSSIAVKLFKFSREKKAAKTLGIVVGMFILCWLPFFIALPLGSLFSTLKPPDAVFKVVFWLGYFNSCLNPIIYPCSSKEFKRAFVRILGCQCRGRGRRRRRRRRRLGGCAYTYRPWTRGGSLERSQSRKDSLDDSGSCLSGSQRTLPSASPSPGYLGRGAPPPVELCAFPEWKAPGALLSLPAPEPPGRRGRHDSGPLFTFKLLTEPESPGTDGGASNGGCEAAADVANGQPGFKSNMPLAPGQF
Put plainly: Binding affinity measured in CHO cells expressing human cloned Alpha-1B adrenergic receptor expressed as pKi. The assay is classed as cell-based.

In assay [4] the target is T4, Alpha-1B adrenergic receptor (Rattus norvegicus) (UniProt P15823).
T4 sequence (whole entry): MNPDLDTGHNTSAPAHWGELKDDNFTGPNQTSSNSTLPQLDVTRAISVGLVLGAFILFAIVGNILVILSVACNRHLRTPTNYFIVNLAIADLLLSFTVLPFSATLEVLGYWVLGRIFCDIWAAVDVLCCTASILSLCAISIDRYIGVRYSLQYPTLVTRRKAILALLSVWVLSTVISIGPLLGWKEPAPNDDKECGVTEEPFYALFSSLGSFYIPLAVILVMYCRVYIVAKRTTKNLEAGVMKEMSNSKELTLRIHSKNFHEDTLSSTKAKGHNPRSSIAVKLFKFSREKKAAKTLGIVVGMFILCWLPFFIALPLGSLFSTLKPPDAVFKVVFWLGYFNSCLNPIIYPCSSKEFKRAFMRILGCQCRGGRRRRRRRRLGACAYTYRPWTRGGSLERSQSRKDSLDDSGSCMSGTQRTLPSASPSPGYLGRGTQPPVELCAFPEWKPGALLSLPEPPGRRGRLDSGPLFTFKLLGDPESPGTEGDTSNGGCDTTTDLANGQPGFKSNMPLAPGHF
Description: Affinity was evaluated against Alpha-1B adrenoceptor in isolated rat spleen expressed as pKB. It is filed as tissue-based. A digest of the protocol:
(§1)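 Isolated rat tissue; isometric contractions recorded via force transducer, with parallel tissues receiving no antagonist to check for sensitivity drift. A control agonist cumulative concentration-response curve was run, then antagonist equilibrated 30 min before a repeat curve. Responses were taken as % of the control maximum. pKB (±SE) was calculated by van Rossum at one concentration (0.1-10 µM range), each tested 4-5 times.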

Assay [5] deals with T5, Alpha-1D adrenergic receptor (Rattus norvegicus) (UniProt P23944).
T5 sequence (whole entry): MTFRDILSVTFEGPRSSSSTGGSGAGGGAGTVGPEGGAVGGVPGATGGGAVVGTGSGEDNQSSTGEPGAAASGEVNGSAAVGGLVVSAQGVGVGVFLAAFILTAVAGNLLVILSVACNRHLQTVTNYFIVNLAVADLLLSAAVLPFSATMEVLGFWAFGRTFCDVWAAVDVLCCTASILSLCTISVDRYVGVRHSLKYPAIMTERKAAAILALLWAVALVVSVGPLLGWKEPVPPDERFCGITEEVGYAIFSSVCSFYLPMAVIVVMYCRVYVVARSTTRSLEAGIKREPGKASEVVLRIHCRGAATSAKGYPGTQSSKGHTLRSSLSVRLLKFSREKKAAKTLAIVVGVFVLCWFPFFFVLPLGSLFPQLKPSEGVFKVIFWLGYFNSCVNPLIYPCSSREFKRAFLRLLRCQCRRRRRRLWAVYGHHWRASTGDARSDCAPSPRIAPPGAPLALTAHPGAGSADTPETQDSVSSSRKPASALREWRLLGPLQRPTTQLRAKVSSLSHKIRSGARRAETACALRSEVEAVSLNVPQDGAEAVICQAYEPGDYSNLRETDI
As to conditions: Aorta.

Assay [6] concerns the target T6, Alpha-1A adrenergic receptor (Rattus norvegicus) (UniProt P43140).
T6 sequence (whole entry): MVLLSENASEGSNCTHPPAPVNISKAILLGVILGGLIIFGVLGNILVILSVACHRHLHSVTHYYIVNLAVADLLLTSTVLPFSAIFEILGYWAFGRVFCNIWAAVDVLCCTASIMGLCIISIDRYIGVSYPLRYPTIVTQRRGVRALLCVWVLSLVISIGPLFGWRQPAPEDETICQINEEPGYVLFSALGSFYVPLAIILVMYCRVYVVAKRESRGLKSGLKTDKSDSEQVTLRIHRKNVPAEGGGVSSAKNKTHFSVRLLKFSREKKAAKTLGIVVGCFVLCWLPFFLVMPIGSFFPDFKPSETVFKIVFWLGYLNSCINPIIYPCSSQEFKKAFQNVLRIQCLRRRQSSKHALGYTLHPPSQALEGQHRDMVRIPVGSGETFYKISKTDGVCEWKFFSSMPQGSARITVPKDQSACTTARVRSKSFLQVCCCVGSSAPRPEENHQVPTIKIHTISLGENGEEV
The note with it: Vas deferens.

Assay [7] has as its target T5, Alpha-1D adrenergic receptor (Rattus norvegicus). Put plainly: Affinity was evaluated against Alpha-1D adrenergic receptor in isolated rat aorta expressed as pKB. The assay is classed as tissue-based. A digest of the protocol: as §1
Assay [8] has as its target T4, Alpha-1B adrenergic receptor (Rattus norvegicus). Description: Affinity was evaluated against Alpha-1B adrenergic receptor in isolated rat spleen expressed as pKB. It is filed as tissue-based. The procedure, abridged: as §1

For `COc1cc2nc3c(c(N)c2cc1OC)CCC(CNCCOc1c(OC)cccc1OC)C3` (configuration not stated), the Ki in assay [1] is 0.2 µM; in assay [2], 0.977 µM; in assay [3], 0.0398 µM. The results for the pKB in assay [4], in assay [5] and in assay [6] were 7.2, 6.39 and 5.7, respectively.
As for `COc1cc2nc3c(c(N)c2cc1OC)CCC(CNC(=O)c1cccc(C(F)(F)F)c1)C3` (configuration not stated), the Ki in assay [1] was 0.0251 µM; in assay [2], 0.0316 µM; in assay [3], 0.0126 µM. Besides, the pKB in assay [7] was determined as 7.58; in assay [4] it was 7.36; in assay [6], 7.16.
Turning to `COc1cc2nc3c(c(N)c2cc1OC)CCC(CNC(=O)c1ccc(C(F)(F)F)cc1)C3` (configuration not stated), the Ki is 0.0191 µM in assay [1], 0.0851 µM in assay [2] and 0.00891 µM in assay [3]. For the same compound, the pKB amounted to 6.67 in assay [7], 7.2 in assay [4] and 6.08 in assay [6].
Regarding `COc1cc2nc3c(c(O)c2cc1OC)CCC(CNC(=O)c1ccco1)C3` (configuration not stated), the Ki in assay [1] was 1.15 µM; in assay [2] it was 2.57 µM; in assay [3], 0.295 µM. The pKB was 6.95 in assay [4], 6.41 in assay [5] and 5.76 in assay [6].
Regarding `COc1cc2nc3c(c(N)c2cc1OC)CCC(CNC(=O)c1ccccc1)C3` (configuration not stated), the pKB was 6.63 in assay [7], 7.19 in assay [4] and 6.67 in assay [6].
With `COc1cc2nc3c(c(N)c2cc1OC)CCCC(CNC(=O)c1ccco1)C3` (configuration not stated), the pKB in assay [4] was 6.92; in assay [5] it was 6.94; in assay [6], 6.34.
As to `COc1cc2nc3c(c(N)c2cc1OC)CC(CNC(=O)c1ccco1)C3` (configuration not stated), the Ki in assay [1] was 0.2 µM; in assay [2] it was 0.158 µM; in assay [3], 0.0794 µM. In addition, the pKB was 6.11 in assay [7], 6.82 in assay [4] and 6.26 in assay [6].
As for `COc1cc2nc3c(c(N)c2cc1OC)CCC(CNC(=O)c1ccco1)C3` (configuration not stated), the Ki in assay [1] is 0.0158 µM; in assay [2] it was 0.0955 µM; in assay [3], 0.0123 µM. The pKB in assay [8] was 7.3; in assay [5], 7.47; in assay [6], 6.52.
In the case of `COc1cccc(OC)c1OCCNCC1COc2ccccc2O1` (configuration not stated), the pKB in assay [4] came to 8.2; in assay [5], 8.85; in assay [6], 9.48.
With `COc1cc2nc3c(c(N)c2cc1OC)CCC(CNC(=O)c1ccccc1C(F)(F)F)C3` (configuration not stated), the Ki in assay [1] is 0.0245 µM; in assay [2] it was 0.288 µM; in assay [3], 0.00741 µM. Besides, the pKB in assay [7] was 6.85; in assay [4], 7.33; in assay [6], 6.47.
Consider `COc1cc2nc3c(c(O)c2cc1OC)CCC(CNCCOc1c(OC)cccc1OC)C3` (configuration not stated), for which the Ki in assay [1] is 0.389 µM; in assay [2] it was 1.7 µM; in assay [3], 0.219 µM. Besides, the figures for the negative-log KB (pKB) in assay [7], in assay [4] and in assay [6] were 5.92, 7.05 and 6.24, respectively.
